{"source": "ChEMBL document CHEMBL2034843", "about": "“3α-Hydroxymasticadienonic acid as an antiproliferative agent that impairs mitochondrial functions” (J Nat Prod, 2012)", "key": {"Rattus norvegicus [1]": {"organism": "Rattus norvegicus", "test": "Hepatoprotective activity in rat liver assessed as inhibition of colloid-osmotic mitochondrial swelling at 100 uM by spectrophotometric analysis in presence of 90 uM Ca2+", "assay_type": "functional", "conditions": "Mitochondria", "outline": "(§1)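 Absorbance change at 540 nm of rat liver mitochondrial suspensions (1 mg protein/mL, 20 °C, succinate/rotenone energized, 250 mM sucrose, 10 mM HEPES pH 7.4, 1 mM phosphate); a fall in absorbance taken as swelling. Ca2+ at 50, 70 or 90 μM as specified, or omitted. Runs repeated at least four times.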"}, "Rattus norvegicus [2]": {"organism": "Rattus norvegicus", "test": "Induction of mitochondrial bioenergetics dysfunction in ADP-stimulated rat liver mitochondria assessed as decrease in oxygen consumption at 10 to 50 uM by using clark electrode", "assay_type": "functional", "outline": "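Isolated rat liver mitochondria (1 mg protein/mL), 20 °C, sucrose/HEPES pH 7.4 medium with 5 mM succinate plus 1.25 μM rotenone and 1 mM phosphate. O2 uptake followed with a Clark electrode; 300 μM ADP added to start state 3. RCI = V3/V4 (state 3 over state 4 rate). Five experiments.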"}, "Rattus norvegicus [3]": {"organism": "Rattus norvegicus", "test": "Induction of mitochondrial dysfunction in rat liver mitochondria assessed as cytochrome c release at 10 uM after 15 mins by Western blot analysis in presence of Ca2+", "assay_type": "functional", "outline": "(§2)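 Mitochondria (1 mg protein/mL) held 15 min at 20 °C in standard succinate/rotenone medium with or without Ca2+, then centrifuged 13000g, 10 min, 4 °C. Supernatants concentrated, resolved by SDS-PAGE (15% for cyt c, 10% for AIF) and immunoblotted with mouse anti-cyt c or rabbit anti-AIF.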"}, "Rattus norvegicus [4]": {"organism": "Rattus norvegicus", "test": "Induction of mitochondrial dysfunction in Ca2+-stimulated rat liver mitochondria assessed as decrease in mitochondrial redox level at 10 uM after 15 mins by absorption spectrophotometric analysis in presence of Ca2+ transport inhibitor ruthedium red", "assay_type": "functional", "outline": "(§3)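 Mitochondrial protein thiol oxidation assayed per Santos et al. after 15 min incubation of rat liver mitochondria (1 mg protein/mL, 20 °C, succinate/rotenone standard medium). Results as % reduced thiols, mean ± SD, four independent experiments.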"}, "Rattus norvegicus [5]": {"organism": "Rattus norvegicus", "test": "Induction of mitochondrial dysfunction in rat liver mitochondria assessed as increase in colloid-osmotic swelling at 10 uM by spectrophotometric analysis in presence of 50 uM Ca2+", "assay_type": "functional", "outline": "as §1"}, "Rattus norvegicus [6]": {"organism": "Rattus norvegicus", "test": "Induction of mitochondrial dysfunction in rat liver mitochondria assessed as decrease in mitochondrial redox level at 100 uM after 15 mins by absorption spectrophotometric analysis in presence of 50 uM Ca2+", "assay_type": "functional", "design": "scale not given: the % may be the effect or the level left", "outline": "as §3"}, "Rattus norvegicus [7]": {"organism": "Rattus norvegicus", "test": "Induction of mitochondrial dysfunction in rat liver mitochondria assessed as apoptosis inducing factor release at 10 uM after 15 mins by Western blot analysis", "assay_type": "functional", "outline": "as §2"}, "Rattus norvegicus [8]": {"organism": "Rattus norvegicus", "test": "Induction of mitochondrial dysfunction in rat liver mitochondria assessed as cytochrome c release at 100 uM after 15 mins by Western blot analysis", "assay_type": "functional", "outline": "as §2"}, "Rattus norvegicus [9]": {"organism": "Rattus norvegicus", "test": "Induction of mitochondrial dysfunction in rat liver mitochondria assessed as apoptosis inducing factor release at 10 uM after 15 mins by Western blot analysis in presence of Ca2+", "assay_type": "functional", "outline": "as §2"}, "Rattus norvegicus [10]": {"organism": "Rattus norvegicus", "test": "Induction of mitochondrial dysfunction in rat liver mitochondria assessed as change in membrane potential by spectrophotometric analysis", "assay_type": "functional"}, "Rattus norvegicus [11]": {"organism": "Rattus norvegicus", "test": "Induction of mitochondrial dysfunction in rat liver mitochondria assessed as decrease in mitochondrial pyridine nucleotide redox level at 10 uM after 15 mins by fluorometric analysis in presence of Ca2+"}, "Rattus norvegicus [12]": {"organism": "Rattus norvegicus", "test": "Induction of mitochondrial dysfunction in rat liver mitochondria assessed as increase in colloid-osmotic swelling at 10 uM by spectrophotometric analysis in presence of 50 uM Ca2+ and dithiothreitol", "assay_type": "functional", "outline": "(§4)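 Swelling read as the 540 nm absorbance decrease in succinate-energized rat liver mitochondria (1 mg protein/mL, 20 °C, pH 7.4 sucrose/HEPES medium) with 50 μM Ca2+. Added agents where indicated: 1 μM CsA, 5 μM bongkrekic acid, 1 mM ADP, 2 μM ruthenium red, 10 μM NEM, 1 mM DTE. At least five repeats.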"}, "Rattus norvegicus [13]": {"organism": "Rattus norvegicus", "test": "Induction of mitochondrial dysfunction in rat liver mitochondria assessed as increase in colloid-osmotic swelling at 10 uM by spectrophotometric analysis in presence of 50 uM Ca2+ and Ca2+ transport inhibitor ruthedium red", "assay_type": "functional", "outline": "as §4"}, "Rattus norvegicus [14]": {"organism": "Rattus norvegicus", "test": "Induction of mitochondrial dysfunction in Ca2+-stimulated rat liver mitochondria assessed as decrease in mitochondrial redox level at 10 uM after 15 mins by absorption spectrophotometric analysis in presence of cyclosporin A", "assay_type": "functional", "outline": "as §3"}, "Rattus norvegicus [15]": {"organism": "Rattus norvegicus", "test": "Induction of mitochondrial dysfunction in rat liver mitochondria assessed as increase in mitochondrial swelling at < 20 uM by spectrophotometric analysis in presence of 70 uM Ca2+", "assay_type": "functional", "outline": "as §1"}, "Rattus norvegicus [16]": {"organism": "Rattus norvegicus", "test": "Induction of mitochondrial dysfunction in rat liver mitochondria assessed as increase in mitochondrial swelling at 10 uM by spectrophotometric analysis in presence of 70 uM Ca2+", "assay_type": "functional", "outline": "as §1"}, "Rattus norvegicus [17]": {"organism": "Rattus norvegicus", "test": "Induction of mitochondrial dysfunction in rat liver mitochondria assessed as apoptosis inducing factor release at 100 uM after 15 mins by Western blot analysis", "assay_type": "functional", "outline": "as §2"}, "Rattus norvegicus [18]": {"organism": "Rattus norvegicus", "test": "Induction of mitochondrial dysfunction in rat liver mitochondria assessed as increase in colloid-osmotic swelling at 10 uM by spectrophotometric analysis in presence of 50 uM Ca2+ and AdNT", "assay_type": "functional", "outline": "as §4"}, "Rattus norvegicus [19]": {"organism": "Rattus norvegicus", "test": "Hepatoprotective activity in rat liver mitochondria assessed as inhibition of Ca2+-induced mitochondrial swelling at > 20 uM by spectrophotometric analysis", "assay_type": "functional", "outline": "as §1"}, "Rattus norvegicus [20]": {"organism": "Rattus norvegicus", "test": "Hepatoprotective activity in rat liver assessed as inhibition of colloid-osmotic mitochondrial swelling at 100 uM by spectrophotometric analysis in presence of 90 uM Ca2+", "conditions": "Mitochondria"}, "Rattus norvegicus [21]": {"organism": "Rattus norvegicus", "test": "Induction of mitochondrial dysfunction in rat liver mitochondria assessed as decrease in membrane potential at 10 uM by spectrophotometric analysis in presence of 50 uM Ca2+", "assay_type": "functional", "conditions": "TDE = time-dependent effect", "outline": "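Membrane potential (ΔΨ) derived from TPP+ distribution across the inner membrane, measured with a TPP+-selective electrode. Ca2+ 50 μM where indicated; cyclosporin A 1 μM where indicated.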"}, "Rattus norvegicus [22]": {"organism": "Rattus norvegicus", "test": "Induction of mitochondrial dysfunction in Ca2+-stimulated rat liver mitochondria assessed as decrease in mitochondrial redox level at 10 uM after 15 mins by absorption spectrophotometric analysis in presence of N-ethylmaleimide", "assay_type": "functional", "outline": "as §3"}, "Rattus norvegicus [23]": {"organism": "Rattus norvegicus", "test": "Induction of mitochondrial dysfunction in Ca2+-stimulated rat liver mitochondria assessed as decrease in mitochondrial redox level at 10 uM after 15 mins by absorption spectrophotometric analysis in presence of bongkrekic acid", "assay_type": "functional", "outline": "as §3"}, "Rattus norvegicus [24]": {"organism": "Rattus norvegicus", "test": "Induction of mitochondrial dysfunction in rat liver mitochondria assessed as increase in colloid-osmotic swelling at 10 uM by spectrophotometric analysis in presence of 50 uM Ca2+ and ADP", "assay_type": "functional", "outline": "as §4"}, "Rattus norvegicus [25]": {"organism": "Rattus norvegicus", "test": "Induction of mitochondrial dysfunction in rat liver mitochondria assessed as apoptosis inducing factor release at 100 uM after 15 mins by Western blot analysis in presence of Ca2+", "assay_type": "functional", "outline": "as §2"}, "Rattus norvegicus [26]": {"organism": "Rattus norvegicus", "test": "Induction of mitochondrial dysfunction in rat liver mitochondria assessed as increase in colloid-osmotic swelling at 10 to 100 uM by spectrophotometric analysis", "assay_type": "functional", "outline": "as §1"}}, "note": "Activity calls are given as the source filed them. The rule behind the calls is not given here.", "data": [{"smiles": "C/C(=C/CC[C@H](C)[C@@H]1CC[C@]2(C)C3=CC[C@H]4C(C)(C)[C@H](O)CC[C@]4(C)[C@H]3CC[C@@]12C)C(=O)O", "values": [{"measurement": "inhibition", "setting": "Rattus norvegicus [1]", "value": "Active"}, {"measurement": "Activity", "setting": "Rattus norvegicus [2]", "value": "Active"}, {"measurement": "Activity", "setting": "Rattus norvegicus [3]", "value": "Active"}, {"measurement": "Activity", "setting": "Rattus norvegicus [4]", "value": "inactive"}, {"measurement": "Activity", "setting": "Rattus norvegicus [5]", "value": "Active"}, {"measurement": "Activity", "setting": "Rattus norvegicus [6]", "value": 25, "unit": "%"}, {"measurement": "Activity", "setting": "Rattus norvegicus [7]", "value": "inactive"}, {"measurement": "Activity", "setting": "Rattus norvegicus [8]", "value": "inactive"}, {"measurement": "Activity", "setting": "Rattus norvegicus [9]", "value": "Active"}, {"measurement": "Activity", "setting": "Rattus norvegicus [10]", "value": "Dose-dependent effect"}, {"measurement": "Activity", "setting": "Rattus norvegicus [11]", "value": "Active"}, {"measurement": "Activity", "setting": "Rattus norvegicus [12]", "value": "inactive"}, {"measurement": "Activity", "setting": "Rattus norvegicus [13]", "value": "inactive"}, {"measurement": "Activity", "setting": "Rattus norvegicus [14]", "value": "inactive"}, {"measurement": "Activity", "setting": "Rattus norvegicus [15]", "value": "Active"}, {"measurement": "Activity", "setting": "Rattus norvegicus [16]", "value": "Active"}, {"measurement": "Activity", "setting": "Rattus norvegicus [17]", "value": "inactive"}, {"measurement": "Activity", "setting": "Rattus norvegicus [18]", "value": "inactive"}, {"measurement": "Activity", "setting": "Rattus norvegicus [19]", "value": "Active"}, {"measurement": "inhibition", "setting": "Rattus norvegicus [20]", "value": "Active"}, {"measurement": "Activity", "setting": "Rattus norvegicus [21]", "value": "tde"}, {"measurement": "Activity", "setting": "Rattus norvegicus [22]", "value": "inactive"}, {"measurement": "Activity", "setting": "Rattus norvegicus [23]", "value": "Active"}, {"measurement": "Activity", "setting": "Rattus norvegicus [24]", "value": "inactive"}, {"measurement": "Activity", "setting": "Rattus norvegicus [25]", "value": "inactive"}, {"measurement": "Activity", "setting": "Rattus norvegicus [26]", "value": "inactive"}]}]}
